Activity calls are given as the source filed them. The rule behind the calls is not given here.
Experiments:
[1] = system: Tyrosine-protein kinase JAK2 (Mus musculus), Q62120 [V617F]; assay: Inhibition of JAK2 V617F mutant expressed in mouse BaF3 cells assessed as decreased total tyrosine phosphorylation at 1000 nM incubated for 3 hrs by Western blotting analysis; assay type: cell-based
Karpas-1106P [2] = assay: Induction of apoptosis in human KARPAS-1106P cells assessed as activation of caspase-3/7 incubated for 16 hrs; assay type: functional, cell-based
Outline: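 SET-2 and Karpas 1106P cells were exposed to graded drug concentrations for 16 h. Apoptosis was read as caspase-3/7 activation.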

SET-2 [3] = assay: Induction of cell cycle arrest in human SET2 cells expressing JAK2 V617F mutant assessed as decrease in accumulation of cells at S-phase incubated for 24 hrs by PI staining based flow cytometry; assay type: functional
Outline: (§1)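 Cells were fixed in 70% ice-cold ethanol and stained with propidium iodide, then analysed by flow cytometry for cell-cycle distribution.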

Karpas-1106P [4] = assay: Induction of cell cycle arrest in human KARPAS-1106P cells expressing JAK2 assessed as accumulation of cells at G0/1 phase incubated for 24 hrs by PI staining based flow cytometry; assay type: functional; outline: as §1
Karpas-1106P [5] = assay: Induction of cell cycle arrest in human KARPAS-1106P cells expressing JAK2 assessed as decrease in accumulation of cells at S phase incubated for 24 hrs by PI staining based flow cytometry; assay type: functional; outline: as §1
SNU-387 = assay: Antiproliferative activity against human SNU-387 cells assessed as inhibition of cell viability incubated for 48 hrs by CellTiterGlo assay; assay type: functional, cell-based; details: SNU-387, 48 h
Outline: (§2)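 Cells seeded at 30–50% confluency in 96-well plates, then treated the next day in triplicate at up to 10 μM for 48 h. Viability read by CellTiter-Glo luminescence. IC50 taken from fitted dose–response curves.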

CHL-1 = assay: Antiproliferative activity against human CHL-1 cells assessed as inhibition of cell viability incubated for 48 hrs by CellTiterGlo assay; assay type: functional, cell-based; details: CHL-1, 48 h; outline: as §2
COLO 205 = assay: Antiproliferative activity against human COLO 205 cells assessed as inhibition of cell viability incubated for 48 hrs by CellTiterGlo assay; assay type: functional, cell-based; details: COLO 205, 48 h; outline: as §2
NCI-H322M = assay: Antiproliferative activity against human NCI-H322M cells assessed as inhibition of cell viability incubated for 48 hrs by CellTiterGlo assay; assay type: functional, cell-based; outline: as §2
T47D = assay: Antiproliferative activity against human T47D cells assessed as inhibition of cell viability incubated for 48 hrs by CellTiterGlo assay; assay type: functional, cell-based
Outline: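 Cells from ATCC, grown per supplier guidance, were seeded at 30–50% confluency and dosed the next day in triplicate at concentrations up to 10 μM for 48 h. Viability was read by luminescent ATP (CellTiter-Glo), and IC50 was fitted from dose–response curves.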

MCF7 = assay: Antiproliferative activity against human MCF7 cells assessed as inhibition of cell viability incubated for 48 hrs by CellTiterGlo assay; assay type: functional, cell-based; details: MCF7, 48 h; outline: as §2
A2780 = assay: Antiproliferative activity against human A2780 cells assessed as inhibition of cell viability incubated for 48 hrs by CellTiterGlo assay; assay type: functional, cell-based; details: A2780, 48 h; outline: as §2
[6] = Antiproliferative activity against mouse 32D cells harboring JAK2 assessed as inhibition of cell viability incubated for 48 hrs by CellTiterGlo assay; assay type: functional, cell-based; outline: as §2
BaF3 = assay: Antiproliferative activity against mouse BaF3 cells harboring JAK2 V617F mutant assessed as inhibition of cell viability incubated for 48 hrs by CellTiterGlo assay; assay type: functional, cell-based; details: BaF3, 48 h; outline: as §2
MV4-11 = assay: Antiproliferative activity against human MV4-11 cells harboring FLT3-ITD mutant assessed as inhibition of cell viability incubated for 48 hrs by CellTiterGlo assay; assay type: functional, cell-based; details: MV4-11, 48 h; outline: as §2
Jurkat E6.1 = assay: Antiproliferative activity against human Jurkat E6.1 cells assessed as inhibition of cell viability incubated for 48 hrs by CellTiterGlo assay; assay type: functional, cell-based; details: Jurkat E6.1, 48 h; outline: as §2
MOLT-4 = assay: Antiproliferative activity against human MOLT-4 cells assessed as inhibition of cell viability incubated for 48 hrs by CellTiterGlo assay; assay type: functional, cell-based; details: MOLT-4, 48 h; outline: as §2
Mus musculus [7] = assay: In vivo inhibition of JAK2 V617F mutant in SCID Beige mouse xenografted with human SET2 cells assessed as decreased STAT5 phosphorylation at Y694 by immunoblotting analysis; assay type: functional, organism-based; details: dose 75-150 mg/kg, route po
Outline: (§3)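 Subcutaneous SET-2 tumors in SCID beige mice. Single oral doses of 75 or 150 mg/kg were given at about 300 mm3 tumor size; in the chronic arm, dosing ran for 18 days. Tumors were collected 3 h post-dose, lysed, and immunoblotted for pJAK2 (Y1007/8) and pSTAT5.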

SET-2 [8] = assay: Anti-tumor activity against human SET2 cells xenografted in SCID Beige mouse assessed as tumor growth inhibition at 75 mg/kg, po administered for 18 days and measured twice a week relative to control; assay type: functional; details: SET-2, 432 h, time 18 day, read-out: TGI
Outline: (§4)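 SCID beige mice received 5 × 10^6 SET-2 cells subcutaneously in the right flank, in serum-free medium mixed 1:1 with Matrigel. Dosing began when tumors averaged about 280 mm3 (day 31). Oral gavage at 10 ml/kg for 18 consecutive days, 12 mice per group. Caliper volume = (w² × l)/2. Animals were killed 3 h after the final dose.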

SET-2 [9] = assay: Anti-tumor activity against human SET2 cells xenografted in SCID Beige mouse assessed as tumor growth inhibition at 150 mg/kg, po administered for 18 days and measured twice a week relative to control; assay type: functional; details: SET-2, 432 h, time 18 day, read-out: TGI; outline: as §4
Mus musculus [10] = assay: In vivo inhibition of JAK2 V617F mutant in SCID Beige mouse xenografted with human SET2 cells assessed as decreased STAT5 phosphorylation at Y694 at 75 to 150 mg/kg, po administered for 18 days and measured after 3 hrs by Western blotting analysis; assay type: functional, organism-based; details: dose 75-150 mg/kg, time 18.0 day; outline: as §3
[11] = target: Tyrosine-protein kinase JAK2 (Homo sapiens) (UniProt O60674); details: HEK-293T, dose 8-1000 nM, time 3.0 hrs
Tyrosine-protein kinase JAK2 (Homo sapiens), sequence (O60674 whole entry): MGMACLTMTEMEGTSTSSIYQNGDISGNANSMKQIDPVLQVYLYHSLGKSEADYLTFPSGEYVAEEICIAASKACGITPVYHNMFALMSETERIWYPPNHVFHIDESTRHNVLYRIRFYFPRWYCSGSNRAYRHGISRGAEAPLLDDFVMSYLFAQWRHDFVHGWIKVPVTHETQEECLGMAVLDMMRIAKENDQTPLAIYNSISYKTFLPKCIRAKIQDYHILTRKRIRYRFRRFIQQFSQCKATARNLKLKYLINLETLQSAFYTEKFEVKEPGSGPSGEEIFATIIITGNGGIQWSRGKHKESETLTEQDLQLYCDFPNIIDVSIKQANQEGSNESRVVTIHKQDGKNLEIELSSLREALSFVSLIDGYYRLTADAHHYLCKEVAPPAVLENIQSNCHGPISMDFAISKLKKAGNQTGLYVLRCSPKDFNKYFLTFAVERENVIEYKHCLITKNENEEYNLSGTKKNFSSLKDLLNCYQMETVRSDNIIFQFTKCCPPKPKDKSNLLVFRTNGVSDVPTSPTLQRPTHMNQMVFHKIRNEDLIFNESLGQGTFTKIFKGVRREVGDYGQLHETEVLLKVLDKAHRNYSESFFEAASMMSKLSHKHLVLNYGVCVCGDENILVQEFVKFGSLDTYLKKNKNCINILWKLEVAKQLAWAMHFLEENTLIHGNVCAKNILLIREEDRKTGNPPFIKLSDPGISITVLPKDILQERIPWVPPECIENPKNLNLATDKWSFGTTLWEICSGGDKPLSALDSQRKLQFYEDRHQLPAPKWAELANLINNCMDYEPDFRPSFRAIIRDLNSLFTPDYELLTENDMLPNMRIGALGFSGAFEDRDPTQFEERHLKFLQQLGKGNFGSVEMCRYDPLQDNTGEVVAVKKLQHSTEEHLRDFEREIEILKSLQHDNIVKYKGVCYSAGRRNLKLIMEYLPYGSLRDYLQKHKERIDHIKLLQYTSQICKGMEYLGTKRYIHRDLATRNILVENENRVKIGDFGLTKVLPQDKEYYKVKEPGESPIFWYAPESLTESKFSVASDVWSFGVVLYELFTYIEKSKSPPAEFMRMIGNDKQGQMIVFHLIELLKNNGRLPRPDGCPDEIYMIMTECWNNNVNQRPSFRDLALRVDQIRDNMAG

[12] = target: Tyrosine-protein kinase JAK2 (Homo sapiens) (UniProt O60674); details: HEK-293T, dose 8-1000 nM, time 3.0 hrs; remark: listed apart in the source
[13] = target: Tyrosine-protein kinase JAK2 (Homo sapiens) (UniProt O60674); details: Jurkat, dose 40-1000 nM, time 3.0 hrs
[14] = target: Tyrosine-protein kinase JAK2 (Homo sapiens) (UniProt O60674); details: KARPAS-1106P, dose 8-1000 nM, time 3.0 hrs
[15] = system: Tyrosine-protein kinase JAK2 (Homo sapiens), O60674 [V617F]; details: SET2, dose 8-1000 nM, time 3.0 hrs
Tyrosine-protein kinase JAK2 (Homo sapiens), O60674 [V617F], sequence (O60674 whole entry V617F): as the sequence (O60674 whole entry) above, with V617F counted along it

[16] = system: Tyrosine-protein kinase JAK2 (Homo sapiens), O60674 [V617F]; details: HEL 92.1.7, dose 1000.0 nM, time 4-24 hrs
[17] = system: Tyrosine-protein kinase JAK2 (Homo sapiens), O60674 [V617F]; details: SET2, dose 8-1000 nM, time 3.0 hrs; remark: listed apart in the source

Tyrosine-protein kinase JAK2 (Mus musculus), Q62120 [V617F], sequence (Q62120 as listed by the source): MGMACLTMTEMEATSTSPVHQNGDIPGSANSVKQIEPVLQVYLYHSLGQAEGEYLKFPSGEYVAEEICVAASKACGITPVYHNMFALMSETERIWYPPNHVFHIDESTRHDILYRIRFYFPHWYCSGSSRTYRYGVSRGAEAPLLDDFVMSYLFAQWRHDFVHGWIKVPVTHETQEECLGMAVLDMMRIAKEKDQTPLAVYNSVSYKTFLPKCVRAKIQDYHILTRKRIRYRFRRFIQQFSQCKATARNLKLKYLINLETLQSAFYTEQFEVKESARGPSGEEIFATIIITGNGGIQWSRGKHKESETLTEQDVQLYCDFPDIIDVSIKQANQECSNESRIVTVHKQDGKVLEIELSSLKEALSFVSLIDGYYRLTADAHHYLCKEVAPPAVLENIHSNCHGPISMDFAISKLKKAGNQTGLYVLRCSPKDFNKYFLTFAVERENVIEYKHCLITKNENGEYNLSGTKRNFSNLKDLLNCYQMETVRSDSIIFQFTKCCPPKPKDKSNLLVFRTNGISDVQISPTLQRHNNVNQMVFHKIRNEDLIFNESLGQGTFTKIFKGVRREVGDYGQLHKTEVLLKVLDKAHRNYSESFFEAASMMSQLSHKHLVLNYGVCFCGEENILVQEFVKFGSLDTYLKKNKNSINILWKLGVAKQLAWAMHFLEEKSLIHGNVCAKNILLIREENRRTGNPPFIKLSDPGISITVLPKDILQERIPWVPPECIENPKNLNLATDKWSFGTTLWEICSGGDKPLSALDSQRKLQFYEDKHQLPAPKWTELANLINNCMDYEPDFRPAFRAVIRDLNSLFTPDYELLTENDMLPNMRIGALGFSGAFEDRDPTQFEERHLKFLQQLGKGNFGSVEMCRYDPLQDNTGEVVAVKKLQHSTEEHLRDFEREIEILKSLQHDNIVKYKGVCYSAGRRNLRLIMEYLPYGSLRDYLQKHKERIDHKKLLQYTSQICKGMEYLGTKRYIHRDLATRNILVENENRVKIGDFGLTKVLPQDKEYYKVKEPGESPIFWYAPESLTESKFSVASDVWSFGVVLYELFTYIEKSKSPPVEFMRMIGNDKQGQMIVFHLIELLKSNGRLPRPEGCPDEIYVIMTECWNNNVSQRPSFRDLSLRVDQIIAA

- inhibition [1]: Active
- EC50 (Karpas-1106P [2]): 1120 nM
- IC50 (SNU-387): 2030 nM
- IC50 (COLO 205): 2620 nM
- IC50 (NCI-H322M): 2180 nM
- IC50 (T47D): 1280 nM
- IC50 (MCF7): 853 nM
- IC50 (A2780): 664 nM
- IC50 (BaF3): 160 nM
- IC50 (MV4-11): 47 nM
- IC50 (Jurkat E6.1): 839 nM
- IC50 (MOLT-4): 750 nM
- inhibition [11]: Dose-Dependent Effect
- inhibition [12]: Dose-Dependent Effect
- inhibition [13]: Active
- inhibition [14]: Active
- inhibition [15]: Active
- inhibition [16]: Tde
- inhibition [17]: Dose-Dependent Effect
Structure (SMILES): C1=N/C2=N/c3ccc(OCCN4CCCC4)c(c3)COC/C=C/COCc3cccc(c3)C(=C1)N2 [PACRITINIB]
- Activity (Karpas-1106P [2]): Dose-Dependent Effect
- Activity (SET-2 [3]): Dose-Dependent Effect
- Activity (Karpas-1106P [4]): Dose-Dependent Effect
- Activity (Karpas-1106P [5]): Dose-Dependent Effect
- IC50 (CHL-1): 1400 nM
- IC50 [6]: 402 nM
- Activity (Mus musculus [7]): Dose-Dependent Effect
- inhibition in vivo at 75 mg/kg (SET-2 [8]): 40%
- inhibition in vivo at 150 mg/kg (SET-2 [9]): 61%
- Activity (Mus musculus [10]): Active
